For orientation: IC50 means the midpoint of a concentration-inhibition curve. The low end stands for greater potency, the high end for weaker potency.

What all share (assay type): functional, cell-based
The test system of one test is SK-OV-3. Description: Anticancer activity against human SKOV3 cells after 72 hrs by sulforhodamine B assay. Particulars: SK-OV-3, 72 h. An outline of the steps:
(§1)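 Cells kept in RPMI 1640 with 10% FBS and passaged with trypsin-EDTA. Seeded at 1-2 × 10^4 cells/well and grown 24 h, then given compounds dissolved in culture medium, in triplicate. Exposure 48 h at 37 °C in 5% CO2. Fixed with cold 10% TCA, stained with 0.4% SRB in 1% acetic acid, dye solubilized in 10 mM Tris base (pH 10.5), absorbance read at 520 nm. IC50 is the concentration giving 50% inhibition.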
On the technique in general: The SRB assay estimates cell density from bound dye.

A further test deals with A549. Nature of the test: Anticancer activity against human A549 cells after 72 hrs by sulforhodamine B assay. Particulars: A549, 72 h.
For another test, the system named is XF498. Nature of the test: Anticancer activity against human XF498 cells after 72 hrs by sulforhodamine B assay. Particulars: XF498, 72 h. The essentials: as §1
For a further test, the system named is HCT-15. Description: Anticancer activity against human HCT15 cells after 72 hrs by sulforhodamine B assay. The note with it: HCT-15, 72 h. The essentials: as §1
The test system of another test is SK-MEL-2. Description: Anticancer activity against human SK-MEL-2 cells after 72 hrs by sulforhodamine B assay. Particulars: SK-MEL-2, 72 h. An outline of the steps:
as §1

Molecules are shown by their SMILES. Converted amounts (≈) assume the structure as drawn.

With `CCc1ccc(NC(=O)CCCC[C@@H](C)O[C@@H]2O[C@@H](C)[C@H](O)C[C@H]2O)cc1`, the IC50 was determined as 0.24 µg/mL (≈ 0.632 µM) with SK-OV-3; 0.34 µg/mL (≈ 0.896 µM) with A549; 0.25 µg/mL (≈ 0.659 µM) with XF498; 0.2 µg/mL (≈ 0.527 µM) in the test on HCT-15; 0.11 µg/mL (≈ 0.29 µM) in the test on SK-MEL-2.

`C[C@H](CCCCC(=O)OCc1cccc(Oc2ccccc2)c1)O[C@@H]1O[C@@H](C)[C@H](O)C[C@H]1O`: the IC50 amounted to 0.54 µg/mL (≈ 1.18 µM) with SK-OV-3; 0.24 µg/mL (≈ 0.523 µM) in the test on A549; 0.52 µg/mL (≈ 1.13 µM) in the test on XF498; 0.75 µg/mL (≈ 1.64 µM) with HCT-15; 0.13 µg/mL (≈ 0.284 µM) in the test on SK-MEL-2.

For the compound `C[C@H](CCCCC(=O)NCc1ccco1)O[C@@H]1O[C@@H](C)[C@H](O[C@@H]2O[C@@H](C)[C@H](O)C[C@H]2O)C[C@H]1O[C@@H]1O[C@@H](C)[C@H](O)C[C@H]1O`, the concentration for half-maximal inhibition (IC50) in the test with SK-OV-3 turned out to be 0.01 µg/mL (≈ 0.0162 µM); in the test on A549, 0.08 µg/mL (≈ 0.13 µM); in the test with XF498 it was 0.07 µg/mL (≈ 0.114 µM); in the test with HCT-15, 0.06 µg/mL (≈ 0.0974 µM); with SK-MEL-2 it was 0.04 µg/mL (≈ 0.065 µM).

Regarding `C[C@H](CCCCCCN=[N+]=[N-])O[C@@H]1O[C@@H](C)[C@H](O[C@@H]2O[C@@H](C)[C@H](O)C[C@H]2O)C[C@H]1O[C@@H]1O[C@@H](C)[C@H](O)C[C@H]1O`, the IC50 was 0.14 µg/mL (≈ 0.249 µM) in the test with SK-OV-3; 0.24 µg/mL (≈ 0.427 µM) in the test with A549; 0.43 µg/mL (≈ 0.766 µM) in the test with XF498; 0.14 µg/mL (≈ 0.249 µM) in the test on HCT-15; 0.33 µg/mL (≈ 0.588 µM) in the test with SK-MEL-2.

With `COC(=O)CCCC[C@@H](C)O[C@@H]1O[C@@H](C)[C@H](O[C@@H]2O[C@@H](C)[C@H](O)C[C@H]2O)C[C@H]1O[C@@H]1O[C@@H](C)[C@H](O)C[C@H]1O`, the IC50 with SK-OV-3 stood at 0.14 µg/mL (≈ 0.254 µM); in the test on A549, 0.13 µg/mL (≈ 0.236 µM); in the test with XF498, 0.19 µg/mL (≈ 0.345 µM); with HCT-15, 0.21 µg/mL (≈ 0.381 µM); in the test on SK-MEL-2, 0.41 µg/mL (≈ 0.745 µM).

Turning to `CC1CCN(C(=O)CCCC[C@@H](C)O[C@@H]2O[C@@H](C)[C@H](O[C@@H]3O[C@@H](C)[C@H](O)C[C@H]3O)C[C@H]2O[C@@H]2O[C@@H](C)[C@H](O)C[C@H]2O)CC1`, the 50% inhibitory concentration (IC50) with SK-OV-3 was 0.03 µg/mL (≈ 0.0486 µM); in the test on A549, 0.06 µg/mL (≈ 0.0971 µM); with XF498, 0.06 µg/mL (≈ 0.0971 µM); in the test on HCT-15, 0.02 µg/mL (≈ 0.0324 µM); in the test with SK-MEL-2, 0.03 µg/mL (≈ 0.0486 µM).

For `CCCCCCCCCCCCCCNC(=O)CCCC[C@@H](C)O[C@@H]1O[C@@H](C)[C@H](O)C[C@H]1O`, the IC50 with SK-OV-3 came to 0.24 µg/mL (≈ 0.509 µM); in the test with A549, 0.16 µg/mL (≈ 0.339 µM); in the test with XF498 it was 0.42 µg/mL (≈ 0.89 µM); in the test with HCT-15, 0.31 µg/mL (≈ 0.657 µM); in the test with SK-MEL-2 it was 0.11 µg/mL (≈ 0.233 µM).

Regarding `C[C@@H]1CCCCCCCCC(=O)O[C@@H]2C[C@@H](O)[C@H](C)O[C@H]2O[C@@H]2C[C@@H](O)[C@H](C)O[C@H]2O1`, the IC50 in the test with SK-OV-3 was 0.14 µg/mL (≈ 0.315 µM); in the test with A549 it was 0.57 µg/mL (≈ 1.28 µM); in the test on XF498, 0.43 µg/mL (≈ 0.967 µM); with HCT-15 it was 0.54 µg/mL (≈ 1.21 µM); in the test with SK-MEL-2, 0.44 µg/mL (≈ 0.99 µM).

As for `C[C@H](CCCCC1CO1)O[C@@H]1O[C@@H](C)[C@H](O[C@@H]2O[C@@H](C)[C@H](O)C[C@H]2O)C[C@H]1O[C@@H]1O[C@@H](C)[C@H](O)C[C@H]1O` (some centres undefined), the IC50 in the test on SK-OV-3 is 0.14 µg/mL (≈ 0.262 µM); with A549 it was 0.76 µg/mL (≈ 1.42 µM); with XF498, 0.65 µg/mL (≈ 1.22 µM); in the test with HCT-15, 0.21 µg/mL (≈ 0.393 µM); in the test on SK-MEL-2, 0.65 µg/mL (≈ 1.22 µM).

Turning to `C[C@H](CCCCC(=O)O)O[C@@H]1O[C@@H](C)[C@H](O)C[C@H]1O` [DAUMONE], the IC50 in the test on SK-OV-3 is 0.02 µg/mL (≈ 0.0724 µM); with A549, 0.03 µg/mL (≈ 0.109 µM); with XF498 it was 0.09 µg/mL (≈ 0.326 µM); in the test on HCT-15, 0.05 µg/mL (≈ 0.181 µM); with SK-MEL-2 it was 0.07 µg/mL (≈ 0.253 µM).

For `CCCCCC[C@@H](C)O[C@@H]1O[C@@H](C)[C@H](O)C[C@H]1O[C@@H]1O[C@@H](C)[C@H](OC(=O)CCCC)C[C@H]1OC(=O)CCCC`, the IC50 with SK-OV-3 stood at 0.73 µg/mL (≈ 1.31 µM); with A549, 0.78 µg/mL (≈ 1.4 µM); in the test with XF498 it was 0.45 µg/mL (≈ 0.805 µM); in the test with HCT-15 it was 0.21 µg/mL (≈ 0.376 µM); in the test with SK-MEL-2, 0.43 µg/mL (≈ 0.77 µM).

Consider `COc1cccc2c1C(=O)c1c(O)c3c(c(O)c1C2=O)C[C@@](O)(C(=O)CO)C[C@@H]3O[C@H]1C[C@H](N)[C@H](O)[C@H](C)O1` [DOXORUBICIN], for which the IC50 in the test with SK-OV-3 turned out to be 0.024 µg/mL (≈ 0.0442 µM); in the test on XF498, 0.19 µg/mL (≈ 0.35 µM); in the test with HCT-15 it was 0.02 µg/mL (≈ 0.0368 µM); in the test with SK-MEL-2, 0.015 µg/mL (≈ 0.0276 µM).

For `C[C@H](CCCCC(=O)NCCCN1CCCC1=O)O[C@@H]1O[C@@H](C)[C@H](O)C[C@H]1O`, the concentration for half-maximal inhibition (IC50) came to 0.65 µg/mL (≈ 1.62 µM) in the test on SK-OV-3; 0.76 µg/mL (≈ 1.9 µM) with A549; 0.25 µg/mL (≈ 0.624 µM) with XF498; 0.54 µg/mL (≈ 1.35 µM) in the test on HCT-15; 0.33 µg/mL (≈ 0.824 µM) in the test on SK-MEL-2.

Take `CCCCCC[C@H](CCCCCCCCCCC(=O)O)O[C@@H]1O[C@@H](C)[C@H](O[C@@H]2O[C@@H](C)[C@H](O)C[C@H]2O)C[C@H]1O`: the IC50 came to 0.32 µg/mL (≈ 0.571 µM) with SK-OV-3; 0.64 µg/mL (≈ 1.14 µM) in the test on A549; 0.43 µg/mL (≈ 0.767 µM) in the test on XF498; 0.53 µg/mL (≈ 0.945 µM) in the test on HCT-15; 0.33 µg/mL (≈ 0.588 µM) with SK-MEL-2.

Take `CCCCCC[C@H](CCCCCCCCCCC(=O)OC)O[C@@H]1O[C@@H](C)[C@H](O[C@@H]2O[C@@H](C)[C@H](O)C[C@H]2O)C[C@H]1O[C@@H]1O[C@@H](C)[C@H](O)C[C@H]1O`: the IC50 came to 0.24 µg/mL (≈ 0.34 µM) with SK-OV-3; 0.12 µg/mL (≈ 0.17 µM) in the test with A549; 0.32 µg/mL (≈ 0.454 µM) in the test with XF498; 0.1 µg/mL (≈ 0.142 µM) with HCT-15; 0.32 µg/mL (≈ 0.454 µM) with SK-MEL-2.

Turning to `C=CCCCCOC(=O)CCCC[C@@H](C)O[C@@H]1O[C@@H](C)[C@H](O)C[C@H]1O`, the IC50 with SK-OV-3 was determined as 0.31 µg/mL (≈ 0.865 µM); in the test with A549, 0.12 µg/mL (≈ 0.335 µM); in the test with XF498, 0.15 µg/mL (≈ 0.418 µM); with HCT-15, 0.12 µg/mL (≈ 0.335 µM); in the test with SK-MEL-2, 0.22 µg/mL (≈ 0.614 µM).

In the case of `C=CCN1CCN(C(=O)CCCC[C@@H](C)O[C@@H]2O[C@@H](C)[C@H](O)C[C@H]2O)CC1`, the IC50 in the test on SK-OV-3 amounted to 0.32 µg/mL (≈ 0.832 µM); in the test on A549 it was 0.54 µg/mL (≈ 1.4 µM); in the test with XF498, 0.62 µg/mL (≈ 1.61 µM); in the test with HCT-15, 0.34 µg/mL (≈ 0.884 µM); in the test on SK-MEL-2, 0.53 µg/mL (≈ 1.38 µM).

As to `C[C@H](CCCCC(=O)Nc1cccc(Br)c1)O[C@@H]1O[C@@H](C)[C@H](O[C@@H]2O[C@@H](C)[C@H](O)C[C@H]2O)C[C@H]1O[C@@H]1O[C@@H](C)[C@H](O)C[C@H]1O`, the IC50 was determined as 0.07 µg/mL (≈ 0.101 µM) with SK-OV-3; 0.07 µg/mL (≈ 0.101 µM) with A549; 0.05 µg/mL (≈ 0.0724 µM) in the test with XF498; 0.02 µg/mL (≈ 0.029 µM) with HCT-15; 0.09 µg/mL (≈ 0.13 µM) in the test with SK-MEL-2.

Turning to `C[C@@H]1O[C@H]2O[C@@H](C)CCCCCCCCC(=O)O[C@@H]3C[C@@H](O)[C@@H](O[C@H]3C)O[C@@H]2C[C@H]1O`, the IC50 is 0.73 µg/mL (≈ 1.64 µM) with SK-OV-3; 0.63 µg/mL (≈ 1.42 µM) in the test with A549; 0.34 µg/mL (≈ 0.765 µM) in the test with XF498; 0.65 µg/mL (≈ 1.46 µM) with HCT-15; 0.33 µg/mL (≈ 0.742 µM) in the test with SK-MEL-2.
